Calls of active or inactive are those of the source. No cut-off for these calls is given here.
How the values were obtained:
[1] = biological target: T1, Nuclear factor NF-kappa-B complex (Homo sapiens) (UniProt Q00653+P19838+Q04206); assay: Inhibition of LPS-induced NF-kappaB activation in human THP-1 monocytes expressing luciferase gene at 0.01 to 100 nM pretreated for 30 mins followed by LPS stimulation and measured after 24 hrs by bioluminescence analysis; assay type: cell-based; conditions: dose 0.01-100 nM, time 24.5 hr
In short: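 Secreted luciferase in supernatant read with QUANTI-Luc by bioluminescence, normalized to BCA protein (lum/abs ratio, two replicates), expressed as % of LPS response; mean ± SEM, n = 3.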

THP-1 [2] = assay: Anti-inflammatory activity against human THP-1 monocytes assessed as reduction in LPS-induced IL-1beta release at 0.01 nM to 100 nM pretreated for 30 mins followed LPS stimulation and measured after 24 hrs by multiplex chemiluminescence detection method; assay type: functional; conditions: time 24.5 hrs
In short: (§1)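 THP-1-Lucia NF-κB monocytes (1 × 10⁵/well, 0.1% FBS medium) pretreated 30 min with compound (ethanol stock, final 0.1% ethanol vehicle), then 50 ng/mL LPS for 24 h.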

THP-1 [3] = assay: Cytotoxicity against human THP-1 monocytes assessed as LDH release at 0.001 to 1000 nM incubated for 24 hrs in absence of LPS by LDH assay; assay type: toxicity, cell-based; conditions: thp-1, 24 h, 1 µM, dose 0.001-1000 nM
In short: (§2)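 THP-1-Lucia monocytes (1 × 10⁵/well) exposed 24 h to compound without LPS (1 pM upward; 0.1% ethanol vehicle). Supernatant LDH absorbance at 490 nm with 690 nm background; 2% Triton X-100 lysis defined maximum release, untreated cells spontaneous release; expressed as % LDH release relative to LPS ± SEM, n = 3.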

HEK293 = assay: Agonist activity at ALX/FPR2 receptor (unknown origin) expressed in HEK-293 cells assessed as increase in calcium flux at 0.01 to 100 nM by Fluo-4 staining based assay; assay type: cell-based; conditions: Homo sapiens, filed as agonist, dose 0.01-100 nM
In short: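 HEK-293 cells stably double-transfected with ALX/FPR2 and Gαq (Geneticin 500 and Hygromycin 100 μg/mL selection); wild-type HEK-293 as specificity control. Cultured 18 h, loaded with Fluo-4 (37 °C, 1 h), compounds injected in-reader (10 pM–100 nM). Baseline-to-peak calcium fluorescence difference expressed as % of LXA₄ peak; ATP 1 μM and W-peptide 2 nM positive controls; n = 3 independent experiments.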

[4] = biological target: T1, Nuclear factor NF-kappa-B complex (Homo sapiens); assay: Inhibition of TNFalpha-stimulated NF-kappaB activity (unknown origin) expressed in mouse primary smooth muscle cells at 0.1 nM pretreated for 30 mins followed by TNFalpha stimulation and incubated for 24 hrs by SEAP reporter gene assay; assay type: cell-based; conditions: time 24.5 hrs
In short: (§3)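 Mouse primary vascular SMCs in DMEM with 25 mM glucose, serum-restricted (1% FBS) 24 h, transfected 24 h with pNF-κB-SEAP, pretreated 30 min, then TNF-α 1 ng/mL for 24 h; 0.1% ethanol vehicle. Secreted alkaline phosphatase measured in supernatant; fold change vs vehicle, mean ± SEM of 6–8 independent experiments.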

THP-1 [5] = assay: Induction of phagocytosis in human THP-1-MF0 macrophages at 100 nM pretreated for 30 mins followed by fluorescently labeled Escherichia coli derived bio-particles addition and measured after 2 hrs; assay type: functional, cell-based; conditions: time 2.5 hrs
In short: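 THP-1 monocytes differentiated with 16 nM PMA 48 h plus 24 h rest; 1 × 10⁵ macrophages/well in 0.1% serum adhered 1.5 h, treated 30 min (1 fM–1 μM), medium replaced with fluorescent E. coli bioparticles for 2 h at 37 °C in dark; trypan blue quench 1 min; bottom-read fluorescence Ex480/Em520; fold change vs vehicle, n = 3.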

THP-1 [6] = assay: Anti-inflammatory activity against human THP-1 monocytes assessed as […] in LPS-induced IL-8 release at 1 nM by multiplex chemiluminescence detection method; assay type: functional, cell-based; in short: as §1
Mus musculus [7] = assay: Anti-inflammatory activity in C57BL/6J mouse model of carrageenan-induced paw edema assessed as reduction in paw swelling at 2 ug/kg, ip administered 30 mins prior to carrageenan injection; assay type: functional, organism-based; conditions: dose 2.0 µg/kg
In short: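 Male C57BL/6 mice dosed 30 min before intraplantar 50 μL 1% carrageenan (saline in contralateral paw); test compound 2 μg/kg ip, naproxen 50 mg/kg po. Paw thickness difference tracked over time (to 72 h) with a lever gauge as edema index; mean ± SEM, n = 3 mice/group.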

Mus musculus [8] = assay: Anti-inflammatory activity in zymosan-induced C57BL/6J mouse model of peritonitis assessed as reduced neutrophil influx at 6 ug/kg, ip treated 30 mins prior to zymosan administration (reference value: 100 %); design: scale not given: the % may be the effect or the level left; conditions: 0.5 h
Mus musculus [9] = species: Mus musculus; assay: Anti-inflammatory activity in zymosan-induced C57BL/6J mouse model of peritonitis assessed as change in monocyte cell count; assay type: functional, organism-based
THP-1 [10] = assay: Cytoprotection against LPS-stimulated human THP-1 monocytes toxicity assessed as fold reduction in LDH release at 0.001 to 1000 nM incubated for 24 hrs by LDH assay; assay type: functional; conditions: dose 0.001-1000 nM
In short: (§4)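 Supernatant LDH read at 490 nm minus 690 nm background; maximum release from 2% Triton X-100 lysis; expressed as % LDH release relative to LPS ± SEM, n = 3.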

Mus musculus [11] = species: Mus musculus; assay: Anti-inflammatory activity in zymosan-induced C57BL/6J mouse model of peritonitis assessed as change in macrophage cell count; assay type: functional, organism-based
Mus musculus [12] = assay: (§5) Anti-inflammatory activity in zymosan-induced C57BL/6J mouse model of peritonitis assessed as maximal response at 6 ug/kg, ip treated 30 mins prior to zymosan administration and once again 1 hr after zymosan administration and measured 24 hrs post zymosan injection by flow cytometry analysis (reference value: 100 %); assay type: functional; conditions: dose 6 µg/kg; time 24.5 hrs
In short: (§6)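 Male C57BL/6J mice (9 weeks) given zymosan 1 mg/mouse ip (40 mg/kg); compound (2 or 6 μg/kg) or dexamethasone (1 mg/kg) ip 30 min before and 1 h after zymosan. Peritoneal lavage 24 h post-zymosan; cells counted with Turk's solution, stained Ly6G/F4/80/CD11b, PMN as Ly6G⁺ by flow cytometry; % of vehicle + zymosan maximal response; n = 5 mice/group, one-way ANOVA.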

Mus musculus [13] = species: Mus musculus; assay: Anti-inflammatory activity in zymosan-induced C57BL/6J mouse model of peritonitis assessed as change in polymorphonuclear cell count; assay type: functional, organism-based; in short: as §6
Mus musculus [14] = assay: as §5, with “total number of polymorphonuclear cells” for “maximal response”, “4.7 +/- 0.5 x10^6 /ml)” for “100 %)”; assay type: functional; conditions: dose 6 µg/kg; time 24.5 hrs; in short: as §6
THP-1 [15] = assay: Cytoprotection against LPS-stimulated human THP-1 monocytes toxicity assessed as reduction LDH release at 1 uM incubated for 24 hrs by LDH assay; assay type: functional; in short: as §4
THP-1 [16] = assay: Cytotoxicity against human THP-1 monocytes assessed as LDH release at 1 uM incubated for 24 hrs in absence of LPS by LDH assay; assay type: toxicity, cell-based; conditions: thp-1, 24 h; in short: as §2
Mus musculus [17] = assay: as §5, with “1 mg/kg,” for “6 ug/kg,”; assay type: functional; conditions: time 24.5 hrs; in short: as §6
Mus musculus [18] = assay: Anti-inflammatory activity in zymosan-induced C57BL/6J mouse model of peritonitis assessed as reduced neutrophil influx at 11 mg/kg, ip treated 1 hr prior to zymosan administration (reference value: 100 %); assay type: functional; design: scale not given: the % may be the effect or the level left
THP-1 [19] = assay: Anti-inflammatory activity against human THP-1 monocytes assessed as reduction in LPS-induced IFNgamma release pretreated for 30 mins followed LPS stimulation and measured after 24 hrs by multiplex chemiluminescence detection method; assay type: functional, cell-based; in short: as §1
THP-1 [20] = assay: Anti-inflammatory activity against human THP-1 monocytes assessed as reduction in LPS-induced IFNgamma release at 0.01 nM to 100 nM pretreated for 30 mins followed LPS stimulation and measured after 24 hrs by multiplex chemiluminescence detection method; assay type: functional; conditions: time 24.5 hrs; in short: as §1
THP-1 [21] = assay: Anti-inflammatory activity against human THP-1 monocytes assessed as reduction in LPS-induced IFNgamma release at 1 pM pretreated for 30 mins followed LPS stimulation and measured after 24 hrs by multiplex chemiluminescence detection method; assay type: functional, cell-based; conditions: time 24.5 hrs; in short: as §1
THP-1 [22] = assay: Cytotoxicity against human THP-1 monocytes assessed as LDH release at 1 pM incubated for 24 hrs in absence of LPS by LDH assay; assay type: toxicity, cell-based; conditions: thp-1, 24 h; in short: as §2
[23] = biological target: T1, Nuclear factor NF-kappa-B complex (Homo sapiens); assay: Inhibition of TNFalpha-stimulated NF-kappaB activity (unknown origin) expressed in mouse primary smooth muscle cells at 1 nM pretreated for 30 mins followed by TNFalpha stimulation and incubated for 24 hrs by SEAP reporter gene assay; assay type: cell-based; conditions: THP-1, time 24.5 hrs; in short: as §3

T1 sequence (P19838 whole entry, looked up): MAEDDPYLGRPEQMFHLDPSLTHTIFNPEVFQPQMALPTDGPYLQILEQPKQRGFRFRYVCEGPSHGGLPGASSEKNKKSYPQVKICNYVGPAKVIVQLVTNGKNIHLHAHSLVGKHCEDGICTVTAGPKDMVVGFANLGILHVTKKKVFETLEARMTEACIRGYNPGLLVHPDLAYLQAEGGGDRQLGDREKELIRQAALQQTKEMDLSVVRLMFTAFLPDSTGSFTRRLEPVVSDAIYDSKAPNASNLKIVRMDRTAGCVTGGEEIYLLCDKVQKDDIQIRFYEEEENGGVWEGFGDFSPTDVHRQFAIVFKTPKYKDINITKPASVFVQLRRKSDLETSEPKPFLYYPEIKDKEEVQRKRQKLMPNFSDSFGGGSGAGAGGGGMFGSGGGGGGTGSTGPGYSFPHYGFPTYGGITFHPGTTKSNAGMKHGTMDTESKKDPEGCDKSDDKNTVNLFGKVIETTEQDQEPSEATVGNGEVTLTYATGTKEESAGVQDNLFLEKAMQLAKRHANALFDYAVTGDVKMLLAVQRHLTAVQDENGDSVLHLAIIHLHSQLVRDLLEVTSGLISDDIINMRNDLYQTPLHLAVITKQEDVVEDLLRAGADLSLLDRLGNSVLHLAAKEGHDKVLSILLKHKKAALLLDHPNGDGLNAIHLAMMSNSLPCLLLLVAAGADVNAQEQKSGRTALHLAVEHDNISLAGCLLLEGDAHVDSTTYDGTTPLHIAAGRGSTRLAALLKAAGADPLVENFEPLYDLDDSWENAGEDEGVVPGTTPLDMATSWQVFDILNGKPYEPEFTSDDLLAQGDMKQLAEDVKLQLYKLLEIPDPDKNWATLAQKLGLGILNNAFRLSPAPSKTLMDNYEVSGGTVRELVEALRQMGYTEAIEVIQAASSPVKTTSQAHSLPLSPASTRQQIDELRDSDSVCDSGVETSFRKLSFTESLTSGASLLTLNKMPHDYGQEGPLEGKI
T1 sequence (Q00653 whole entry, looked up): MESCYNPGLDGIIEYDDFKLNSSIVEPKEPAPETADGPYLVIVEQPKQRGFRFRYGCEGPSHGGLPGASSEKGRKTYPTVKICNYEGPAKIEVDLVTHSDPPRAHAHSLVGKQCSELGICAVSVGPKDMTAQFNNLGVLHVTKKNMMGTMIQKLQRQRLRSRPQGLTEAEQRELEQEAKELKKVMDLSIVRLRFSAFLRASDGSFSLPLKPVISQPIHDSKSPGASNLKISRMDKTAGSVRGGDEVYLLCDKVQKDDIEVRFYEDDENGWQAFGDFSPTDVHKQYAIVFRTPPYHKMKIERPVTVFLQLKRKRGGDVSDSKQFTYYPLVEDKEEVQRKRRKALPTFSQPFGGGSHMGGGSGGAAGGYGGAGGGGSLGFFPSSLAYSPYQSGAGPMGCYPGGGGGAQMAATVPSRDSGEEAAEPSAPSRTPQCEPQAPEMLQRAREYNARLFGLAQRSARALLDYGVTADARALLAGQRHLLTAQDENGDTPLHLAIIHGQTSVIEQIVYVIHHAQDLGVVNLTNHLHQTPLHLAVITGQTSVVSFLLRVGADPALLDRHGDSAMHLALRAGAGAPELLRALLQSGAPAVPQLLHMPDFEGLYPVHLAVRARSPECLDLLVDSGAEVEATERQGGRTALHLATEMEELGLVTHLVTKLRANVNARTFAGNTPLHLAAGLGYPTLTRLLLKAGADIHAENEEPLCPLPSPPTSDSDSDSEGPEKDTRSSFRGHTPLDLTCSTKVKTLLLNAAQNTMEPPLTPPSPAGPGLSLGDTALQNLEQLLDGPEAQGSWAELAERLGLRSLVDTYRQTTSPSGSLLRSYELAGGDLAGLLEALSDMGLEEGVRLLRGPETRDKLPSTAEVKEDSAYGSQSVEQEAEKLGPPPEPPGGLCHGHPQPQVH
T1 sequence (Q04206 whole entry, looked up): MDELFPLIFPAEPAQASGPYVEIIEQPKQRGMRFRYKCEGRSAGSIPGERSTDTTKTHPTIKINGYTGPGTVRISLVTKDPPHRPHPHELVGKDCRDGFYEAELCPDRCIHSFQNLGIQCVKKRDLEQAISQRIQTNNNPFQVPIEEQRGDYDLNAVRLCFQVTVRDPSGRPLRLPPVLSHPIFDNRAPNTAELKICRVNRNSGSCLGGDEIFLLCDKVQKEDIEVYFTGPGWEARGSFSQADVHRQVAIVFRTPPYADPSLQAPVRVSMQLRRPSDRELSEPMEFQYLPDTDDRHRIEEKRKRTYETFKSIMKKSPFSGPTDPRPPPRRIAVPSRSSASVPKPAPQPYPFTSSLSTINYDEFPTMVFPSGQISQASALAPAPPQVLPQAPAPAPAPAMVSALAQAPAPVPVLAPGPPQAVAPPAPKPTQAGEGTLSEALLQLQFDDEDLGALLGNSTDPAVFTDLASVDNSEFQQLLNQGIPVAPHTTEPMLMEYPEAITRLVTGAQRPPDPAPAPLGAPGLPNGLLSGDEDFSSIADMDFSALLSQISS

**Q.** With `CCCCC[C@H](O)c1nc2ccccc2nc1/C=C/[C@@H](O)[C@@H](O)CCCC(=O)OC` as the molecule, how does the Imax [1] read?
**A.** The Imax was 25%.

**Q.** What about the Activity (THP-1 [2]) of the same molecule?
**A.** The Activity was “inactive”.

**Q.** With `CCCCC[C@H](O)c1nc2ccccc2nc1/C=C/[C@H]1OC(C)(C)O[C@H]1CCCC(=O)OC` as the molecule, how does the Activity (THP-1 [3]) read?
**A.** The Activity was “Toxic”.

**Q.** What does the source list for `CCCCC[C@H](O)/C=C/C=C\C=C\C=C\[C@@H](O)[C@@H](O)CCCC(=O)O` [LIPOXIN A4]?
**A.** Activity (HEK293): Active; inhibition [4]: Active; Imax (THP-1 [2]): 93%; Activity (THP-1 [5]): Active; Activity (THP-1 [6]): Active

**Q.** What does the source list for `CCCCC[C@@H](O)c1nc2ccccc2nc1/C=C/[C@H]1OC(C)(C)O[C@H]1CCCC(=O)OC`?
**A.** Activity (THP-1 [3]): Toxic; Activity (Mus musculus [7]): inactive

**Q.** Which results are given for `CCCCC[C@@H](O)c1nc2ccccc2nc1/C=C/[C@@H](O)[C@@H](O)CCCC(=O)OC`?
**A.** Activity (Mus musculus [8]): 22.5%; Activity (Mus musculus [9]): inactive; fold change (FC) (THP-1 [10]): 1.3; Activity (Mus musculus [11]): inactive; Activity (THP-1 [3]): Non-Toxic; Activity (Mus musculus [7]): Active; Activity (Mus musculus [12]): 68%; Activity (Mus musculus [13]): inactive; Activity (THP-1 [6]): Active; Activity (Mus musculus [14]): 3.2 10^6/ml

**Q.** How did the Activity (THP-1 [15]) turn out when `C[C@@H]1C[C@H]2[C@@H]3CCC4=CC(=O)C=C[C@]4(C)[C@@]3(F)[C@@H](O)C[C@]2(C)[C@@]1(O)C(=O)CO` [DEXAMETHASONE] was run?
**A.** The Activity was “inactive”.

**Q.** What about the Activity (Mus musculus [9]) of the same molecule?
**A.** The Activity was “inactive”.

**Q.** And the Activity (Mus musculus [11])?
**A.** The Activity was “inactive”.

**Q.** What about the Activity (Mus musculus [13]) of the same molecule?
**A.** Its Activity is “inactive”.

**Q.** What about the Activity (THP-1 [16]) of the same molecule?
**A.** The Activity was “Non-Toxic”.

**Q.** And the Activity (Mus musculus [17])?
**A.** The Activity was 51%.

**Q.** And the Activity (Mus musculus [18])?
**A.** The Activity was 33.5%.

**Q.** Which IC50 (THP-1 [19]) does the source give for `CCC[C@H](O)c1nc2ccccc2nc1/C=C/[C@@H](O)[C@@H](O)CCCC(=O)OC` here?
**A.** The IC50 was 1 pM.

**Q.** And the Imax (THP-1 [20])?
**A.** The Imax was 85%.

**Q.** What about the Imax [1] of the same molecule?
**A.** Its Imax is 30%.

**Q.** What does the source list for `CCCCC[C@@H](O)c1ccccc1/C=C/[C@@H](O)[C@@H](O)CCCC(=O)OC`?
**A.** Activity (THP-1 [21]): inactive; Activity (THP-1 [22]): Non-Toxic; inhibition [23]: Active

**Q.** With `CCCCC[C@@H](O)c1c(/C=C/[C@@H](O)[C@@H](O)CCCC(=O)OC)nc(C)n1C` as the molecule, how does the Activity (THP-1 [22]) read?
**A.** Its Activity is “Non-Toxic”.

**Q.** How did the IC50 (THP-1 [19]) turn out when `CCC[C@@H](O)c1nc2ccccc2nc1/C=C/[C@@H](O)[C@@H](O)CCCC(=O)OC` was run?
**A.** Its IC50 is 1 pM.

**Q.** And the Imax (THP-1 [20])?
**A.** The Imax was 85%.

**Q.** What about the Imax [1] of the same molecule?
**A.** Its Imax is 30%.

**Q.** What about the Activity (THP-1 [3]) of the same molecule?
**A.** Its Activity is “Non-Toxic”.

**Q.** Which Activity (THP-1 [3]) does the source give for `CCCCCCC[C@H](O)c1nc2ccccc2nc1/C=C/[C@@H](O)[C@@H](O)CCCC(=O)OC` here?
**A.** Its Activity is “Non-Toxic”.

From ChEMBL document CHEMBL5038597 (J Med Chem, 2021)
